Experimental data: ChEMBL document CHEMBL1153988 (J Med Chem, 2009)
The source made the active and inactive calls. The rule behind the calls is not given here.

Experiments:
Mus musculus [1] = experiment: Anticonvulsant activity in CF1 albino mouse assessed as protection against maximal electroshock-induced seizures at 30 mg/kg, ip after 4 hrs; format: functional, organism-based; parameters: dose 30 mg/kg
In short: (§1)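 Adult male CF no. 1 albino mice (18-25 g). Test compound suspended in 0.5% methylcellulose and given intraperitoneally at 0.01 mL/g body weight. Maximal electroshock challenge at the stated time. Read-out is the number of animals protected over the number tested; neurotoxicity is scored in parallel.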

Mus musculus [2] = experiment: Anticonvulsant activity in CF1 albino mouse assessed as protection against maximal electroshock-induced seizures at 100 mg/kg, ip after 4 hrs; format: functional, organism-based; parameters: dose 100 mg/kg; in short: as §1
Mus musculus [3] = experiment: Anticonvulsant activity in CF1 albino mouse assessed as protection against maximal electroshock-induced seizures at 300 mg/kg, ip after 4 hrs; format: functional, organism-based; parameters: dose 300 mg/kg; in short: as §1
Mus musculus [4] = experiment: Anticonvulsant activity in CF1 albino mouse assessed as protection against scMet-induced seizures at 30 mg/kg, ip after 0.5 hrs; format: functional, organism-based; parameters: dose 30 mg/kg
In short: (§2)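 Adult male CF no. 1 albino mice (18-25 g) dosed intraperitoneally with compound suspended in 0.5% methylcellulose (0.01 mL/g). Convulsant challenge given subcutaneously as a 0.85% pentylenetetrazol solution in 0.9% saline. Read-out is animals protected over animals tested, with neurotoxicity scored in parallel.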

Mus musculus [5] = experiment: Anticonvulsant activity in CF1 albino mouse assessed as protection against scMet-induced seizures at 100 mg/kg, ip after 0.5 hrs; format: functional, organism-based; parameters: dose 100 mg/kg; in short: as §2
Mus musculus [6] = experiment: Anticonvulsant activity in CF1 albino mouse assessed as protection against scMet-induced seizures at 300 mg/kg, ip after 0.5 hrs; format: functional, organism-based; parameters: dose 300 mg/kg; in short: as §2
Mus musculus [7] = experiment: Anticonvulsant activity in CF1 albino mouse assessed as protection against scMet-induced seizures at 30 mg/kg, ip after 4 hrs; format: functional, organism-based; parameters: dose 30 mg/kg; in short: as §2
Mus musculus [8] = experiment: Anticonvulsant activity in CF1 albino mouse assessed as protection against scMet-induced seizures at 100 mg/kg, ip after 4 hrs; format: functional, organism-based; parameters: dose 100 mg/kg; in short: as §2
Mus musculus [9] = experiment: Anticonvulsant activity in CF1 albino mouse assessed as protection against scMet-induced seizures at 300 mg/kg, ip after 4 hrs; format: functional, organism-based; parameters: dose 300 mg/kg; in short: as §2
Mus musculus [10] = experiment: Neurotoxicity in CF1 albino mouse at 30 mg/kg, ip after 0.5 hrs; format: toxicity, organism-based; parameters: dose 30 mg/kg, route intraperitoneal; details: in vivo
In short: (§3)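 Male CF no. 1 albino mice (18-25 g) received a single ip dose as a suspension in 0.5% methylcellulose. The read-out was the number of animals showing neurotoxicity (minimal motor impairment) over the number tested.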

Mus musculus [11] = experiment: Neurotoxicity in CF1 albino mouse at 300 mg/kg, ip after 0.5 hrs; format: toxicity, organism-based; parameters: dose 300 mg/kg, route intraperitoneal; details: in vivo; in short: as §3
Mus musculus [12] = experiment: Neurotoxicity in CF1 albino mouse at 30 mg/kg, ip after 4 hrs; format: toxicity, organism-based; parameters: dose 30 mg/kg, route intraperitoneal; details: in vivo; in short: as §3
Mus musculus [13] = experiment: Neurotoxicity in CF1 albino mouse at 100 mg/kg, ip after 4 hrs; format: toxicity, organism-based; parameters: dose 100 mg/kg, route intraperitoneal; details: in vivo; in short: as §3
Mus musculus [14] = experiment: Neurotoxicity in CF1 albino mouse at 300 mg/kg, ip after 4 hrs; format: toxicity, organism-based; parameters: dose 300 mg/kg, route intraperitoneal; details: in vivo; in short: as §3
Rattus norvegicus [15] = experiment: Anticonvulsant activity in albino Sprague-Dawley rat assessed as protection against maximal electroshock-induced seizures at 50 mg/kg, po after 4 hrs; format: functional, organism-based; parameters: dose 50 mg/kg
In short: (§4)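 Adult male Sprague-Dawley albino rats (100-150 g) dosed orally with compound suspended in 0.5% methylcellulose (0.04 mL per 10 g). Maximal electroshock challenge at the stated time. Protection is scored in 25% steps as the fraction of animals protected, with neurotoxicity recorded in parallel.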

Rattus norvegicus [16] = experiment: Anticonvulsant activity in albino Sprague-Dawley rat assessed as protection against maximal electroshock-induced seizures at 50 mg/kg, po after 15 mins; format: functional; in short: as §4
Rattus norvegicus [17] = experiment: Anticonvulsant activity in albino Sprague-Dawley rat assessed as protection against maximal electroshock-induced seizures at 50 mg/kg, po after 30 mins; format: functional; in short: as §4
Rattus norvegicus [18] = experiment: Anticonvulsant activity in albino Sprague-Dawley rat assessed as protection against maximal electroshock-induced seizures at 50 mg/kg, po after 1 hr; format: functional; in short: as §4
Rattus norvegicus [19] = experiment: Anticonvulsant activity in albino Sprague-Dawley rat assessed as protection against maximal electroshock-induced seizures at 50 mg/kg, po after 2 hrs; format: functional; in short: as §4
Rattus norvegicus [20] = experiment: Neurotoxicity in albino Sprague-Dawley rat at 50 mg/kg, po; format: toxicity, organism-based; parameters: dose 50 mg/kg, route oral; details: in vivo
In short: (§5)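 Neurotoxicity was scored in male Sprague-Dawley albino rats (100-150 g) dosed orally with a suspension in 0.5% methylcellulose. The read-out was the fraction of animals showing neurotoxicity (minimal motor impairment).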

Rattus norvegicus [21] = experiment: Anticonvulsant activity in albino Sprague-Dawley rat assessed as protection against scMet-induced seizures at 50 mg/kg, po after 15 mins; format: functional
In short: (§6)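 Male Sprague-Dawley albino rats (100-150 g) were given the compound orally as a suspension in 0.5% methylcellulose. Seizures were induced by subcutaneous pentylenetetrazol, dissolved in 0.9% saline as a 2.82% solution. The read-out was animals protected over animals tested.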

Rattus norvegicus [22] = experiment: Anticonvulsant activity in albino Sprague-Dawley rat assessed as protection against scMet-induced seizures at 50 mg/kg, po after 30 mins; format: functional; in short: as §6
Rattus norvegicus [23] = experiment: Anticonvulsant activity in albino Sprague-Dawley rat assessed as protection against scMet-induced seizures at 50 mg/kg, po after 1 hr; format: functional; in short: as §6
Rattus norvegicus [24] = experiment: Anticonvulsant activity in albino Sprague-Dawley rat assessed as protection against scMet-induced seizures at 50 mg/kg, po after 2 hrs; format: functional; in short: as §6
Rattus norvegicus [25] = experiment: Anticonvulsant activity in albino Sprague-Dawley rat assessed as protection against scMet-induced seizures at 50 mg/kg, po after 4 hrs; format: functional; in short: as §6
Rattus norvegicus [26] = experiment: Anticonvulsant activity in po dosed albino Sprague-Dawley rat assessed as protection against maximal electroshock-induced seizures; format: functional
Rattus norvegicus [27] = species: Rattus norvegicus; experiment: Protective index, ratio of TD50 for albino Sprague-Dawley rat to ED50 for maximal electroshock-induced albino Sprague-Dawley rat seizure model; format: functional
In short: (§7)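 Protective index is the rat TD50 (minimal motor impairment) divided by the ED50 in the MES or sc pentylenetetrazol test. Male Sprague-Dawley rats were dosed orally in 0.5% methylcellulose, and both values came from probit analysis.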

Rattus norvegicus [28] = experiment: Anticonvulsant activity in po dosed albino Sprague-Dawley rat assessed as protection against scMet-induced seizures; format: functional
In short: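 Male Sprague-Dawley albino rats (100-150 g) were dosed orally in 0.5% methylcellulose and tested by MES or by sc pentylenetetrazol (2.82% in 0.9% saline). Doses were varied to give 3-4 points between 0% and 100% protection. ED50 and 95% confidence intervals came from probit analysis.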

Rattus norvegicus [29] = species: Rattus norvegicus; experiment: Protective index, ratio of TD50 for albino Sprague-Dawley rat to ED50 for scMet-induced albino Sprague-Dawley rat seizure model; format: functional; in short: as §7
[30] = Neurotoxicity in po dosed albino Sprague-Dawley rat assessed as minimal motor impairment; format: toxicity, organism-based; details: in vivo
In short: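 Rats: male Sprague-Dawley (100-150 g), oral dosing in 0.5% methylcellulose. Doses were varied to give four points between no minimal motor impairment and all animals impaired. TD50 and 95% confidence intervals came from probit analysis.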

Rattus norvegicus [31] = experiment: Anticonvulsant activity in albino Sprague-Dawley rat assessed as protection against scMet-induced seizures at 50 mg/kg, po; format: functional, organism-based; parameters: dose 50 mg/kg; in short: as §6
Rattus norvegicus [32] = experiment: Neurotoxicity in albino Sprague-Dawley rat assessed as minimal motor impairment at 200 mg/kg, po; format: toxicity, organism-based; parameters: dose 200 mg/kg, route oral; details: in vivo; in short: as §5
Mus musculus [33] = experiment: Anticonvulsant activity in CF1 albino mouse assessed as protection against maximal electroshock-induced seizures at 30 mg/kg, ip after 0.5 hrs; format: functional, organism-based; parameters: dose 30 mg/kg; in short: as §1
Mus musculus [34] = experiment: Anticonvulsant activity in CF1 albino mouse assessed as protection against maximal electroshock-induced seizures at 100 mg/kg, ip after 0.5 hrs; format: functional, organism-based; parameters: dose 100 mg/kg; in short: as §1
Mus musculus [35] = experiment: Anticonvulsant activity in CF1 albino mouse assessed as protection against maximal electroshock-induced seizures at 300 mg/kg, ip after 0.5 hrs; format: functional, organism-based; parameters: dose 300 mg/kg; in short: as §1

CC1(C)C(C)(C)C1(Cl)C(N)=O
Activity (Mus musculus [1]): Non-toxic | Activity (Mus musculus [2]): Non-toxic | Activity (Mus musculus [3]): Non-toxic | Activity (Mus musculus [4]): Non-toxic | Activity (Mus musculus [5]): Non-toxic | Activity (Mus musculus [6]): Toxic | Activity (Mus musculus [7]): Non-toxic | Activity (Mus musculus [8]): Non-toxic | Activity (Mus musculus [9]): Non-toxic | Activity (Mus musculus [10]): Non-toxic | Activity (Mus musculus [11]): Toxic | Activity (Mus musculus [12]): Non-toxic | Activity (Mus musculus [13]): Non-toxic | Activity (Mus musculus [14]): Non-toxic | Activity (Rattus norvegicus [15]): inactive | Activity (Rattus norvegicus [16]): 25% | Activity (Rattus norvegicus [17]): 25% | Activity (Rattus norvegicus [18]): 75% | Activity (Rattus norvegicus [19]): 75% | Activity (Rattus norvegicus [20]): Not Active | Activity (Rattus norvegicus [21]): inactive | Activity (Rattus norvegicus [22]): 50% | Activity (Rattus norvegicus [23]): 50% | Activity (Rattus norvegicus [24]): 25% | Activity (Rattus norvegicus [25]): inactive | ED50 (Rattus norvegicus [26]): 97 mg/kg | PI (Rattus norvegicus [27]): >2.1 | ED50 (Rattus norvegicus [28]): 27 mg/kg | PI (Rattus norvegicus [29]): >7.8 | TD50 [30]: > 200 mg/kg | Activity (Rattus norvegicus [31]): Active | Activity (Rattus norvegicus [32]): Non-toxic | Activity (Mus musculus [33]): Non-toxic | Activity (Mus musculus [34]): Non-toxic | Activity (Mus musculus [35]): Toxic
